Results from ChEMBL document CHEMBL2010778, “Thiadiazoles as new inhibitors of diacylglycerol acyltransferase type 1” (Bioorg Med Chem Lett, 2012).

How the values were obtained:
[1] = molecular target: T1, Diacylglycerol O-acyltransferase 1 (Homo sapiens, UniProt O75907); assay: Inhibition of human recombinant DGAT1 expressed in baculovirus infected Sf9 cells after 60 mins by scintillation counting method
T1 sequence (O75907 whole entry): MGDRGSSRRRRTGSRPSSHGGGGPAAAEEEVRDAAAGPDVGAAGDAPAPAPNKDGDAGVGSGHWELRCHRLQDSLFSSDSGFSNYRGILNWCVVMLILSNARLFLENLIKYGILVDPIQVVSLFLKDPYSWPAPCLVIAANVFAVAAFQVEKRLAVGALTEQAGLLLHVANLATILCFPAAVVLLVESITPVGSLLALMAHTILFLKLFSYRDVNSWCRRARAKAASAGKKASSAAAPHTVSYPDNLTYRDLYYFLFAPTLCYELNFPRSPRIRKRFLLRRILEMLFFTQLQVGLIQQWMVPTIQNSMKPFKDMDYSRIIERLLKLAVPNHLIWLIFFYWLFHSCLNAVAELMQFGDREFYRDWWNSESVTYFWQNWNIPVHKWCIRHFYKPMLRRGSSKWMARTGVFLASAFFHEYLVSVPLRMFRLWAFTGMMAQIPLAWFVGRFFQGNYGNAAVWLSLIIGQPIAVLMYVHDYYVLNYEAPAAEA

[2] = Metabolic stability in human hepatic microsomes assessed as compound metabolism after 20 mins; format: ADME; conditions: liver microsomes, read-out: Drug metabolism
Method in brief: (§1)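 Compound was incubated for 20 min with human or mouse hepatic microsomal fraction. % liability is the disappearance of parent compound at the end of the incubation.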

[3] = test system: Mus musculus; assay: Antihyperlipidemic activity in C57BL/6J mouse assessed as inhibition of rise in plasma triglyceride level at 1 mg/kg, po administered 1 hr before lipid challenge; format: functional
Method in brief: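 Fasted male C57Bl/6J mice (n = 10/group) were dosed orally at 1 mg/kg in 0.5% methylcellulose/1% DMSO (10 mL/kg), 1 h before a 100 µL corn oil or water bolus. Blood was taken by intracardiac puncture under isoflurane 1 h after the challenge, and plasma triglycerides were measured with a commercial kit. Inhibition of the TG rise was assessed against vehicle by one-way ANOVA with Dunnett test.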

[4] = Permeability across human Caco2 cell membrane; format: ADME, cell-based; conditions: Caco-2, read-out: permeability
[5] = Plasma concentration in C57BL/6J mouse at 1 mg/kg, po administered 1 hr before lipid challenge measured after 1 hr post dose; format: ADME, organism-based; design: dose 1 mg/kg, route oral
[6] = Metabolic stability in mouse hepatic microsomes assessed as compound metabolism after 20 mins; format: ADME; conditions: liver microsomes, read-out: Drug metabolism; method in brief: as §1

Row | IC50 [1] [µM] | metabolised at 20 min [2] [%] | Papp [4] [×10⁻⁶ cm/s] | concentration at 1 h [5] [ng/mL] | metabolised at 20 min [6] [%] | SMILES | inhibition in vivo at 1 mg/kg [3] [%]
1 |  | 0 | 11.2 | 79.1 | 5 | O=C(O)C[C@H]1CC[C@H](c2ccc(C(=O)Nc3nnc(Cc4ccccc4)s3)cc2)CC1 | 95
2 | > 10 |  |  |  |  | CN(C(=O)c1ccc([C@H]2CC[C@H](CC(=O)O)CC2)cc1)c1nnc(Cc2ccccc2)s1 | 
3 | > 10 |  |  |  |  | O=C(O)CC1CCC(c2ccc(Nc3nnc(Cc4ccccc4)s3)cc2)CC1 (mixture of isomers) | 

Continued, compound first:

Row | SMILES | IC50 [1] [µM] | metabolised at 20 min [2] [%] | Papp [4] [×10⁻⁶ cm/s] | concentration at 1 h [5] [ng/mL] | metabolised at 20 min [6] [%] | inhibition in vivo at 1 mg/kg [3] [%]
4 | CS(=O)(=O)c1nnc(NC(=O)c2ccc([C@H]3CC[C@H](CC(=O)O)CC3)cc2)s1 | > 10 |  |  |  |  | 
5 | O=C(O)C[C@H]1CC[C@H](c2ccc(C(=O)Nc3nnc(Cc4cccc(F)c4)s3)cc2)CC1 |  | 1 | 12 |  | 10 | 107
6 | O=C(O)C[C@H]1CC[C@H](c2ccc(C(=O)Nc3nnc(Cc4ccccc4F)s3)cc2)CC1 |  | 0 | 7.5 |  | 4 | 120
7 | O=C(O)C[C@H]1CC[C@H](c2ccc(C(=O)Nc3nnc(Cc4cccc(Cl)c4)s3)cc2)CC1 |  | 6 | 8 |  | 14 | 101
8 | CC(C)[C@H](NC(=O)c1ccc(-c2ccc(Nc3nnc(Cc4ccccc4)s3)cc2)cc1)C(=O)O |  |  | 0.04 |  |  | 
